UCH37 DUB inh – inhibitors of human deubiquitinating enzyme UCH37. inhibition, % (test concentration not listed). hit rate 0.33% among 330,000. Q9Y5K5. purified proteasome/UCH37, Ub-AMC cleavage fluorescence;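 active = mean inhibition over replicate wells above about 20%, limit read from the data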
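Material: human UCH37 enzyme supplied as purified proteasome complex. Measure: % inhibition of Ub-AMC cleavage fluorescence. Medium: pH 7.4 Tris-HCl (50 mM) with ovalbumin, ATP-MgCl2, DTT. Times: 30 min preincubation with enzyme, 25 min cleavage at room temperature. Detection: AMC fluorescence intensity at 355/460 nm.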
GRIN3A LBD mod – modulators (binders) of human NR3A ligand-binding domain; hit rate 2.5% among 340,000; Tm shift relative to glycine control, % at 25 µM; NR3A LBD differential scanning fluorimetry, Tm shift; 0% = protein alone, 100% = glycine-bound protein;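 active = melting temperature shift of at least 10% of the positive control shift, at one fixed dose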
PAFAH2 inh – inhibitors of human PAFAH2. AID 492956. inhibition, % at 3.39 µM. Q99487. hit rate 0.99% among 340,000. recombinant PAFAH2, FP-rhodamine activity probe, fluorescence polarization;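 active = inhibition above the mean over all tested compounds plus 3 SD, cut at about 30% in these data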;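 also: inhibitors block probe labeling of enzyme so polarization drops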
pPAFAH FP inh – inhibitors of human plasma PAF acetylhydrolase (pPAFAH) | inhibition, % at 3.39 µM | hit rate 1.5% among 330,000 | recombinant pPAFAH, FP-rhodamine probe fluorescence polarization;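 active = inhibition above the mean inhibition across the screen plus 3 SD, cut at about 25% in these data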;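 also: inhibitors block binding of the rhodamine activity-based probe so polarization drops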
PAFAH1B2 FP inh – PAFAH1B2 (human) inhibition. P68402. recombinant PAFAH1B2, FP-rhodamine activity probe, fluorescence polarization. inhibition, % at 3.39 µM. hit rate 1.2% among 340,000;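 active = inhibition above the mean of all tested compounds plus 3 SD, cut at about 24% in these data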
Target sequence (P68402 whole entry, looked up): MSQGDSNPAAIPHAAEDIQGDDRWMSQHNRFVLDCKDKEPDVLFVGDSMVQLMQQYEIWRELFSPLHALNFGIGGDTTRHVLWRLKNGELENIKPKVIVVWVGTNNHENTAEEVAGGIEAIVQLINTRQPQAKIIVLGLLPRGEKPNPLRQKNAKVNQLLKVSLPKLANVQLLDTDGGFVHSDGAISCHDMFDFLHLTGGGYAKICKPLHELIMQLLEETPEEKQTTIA
PAFAH1B3 inh – inhibitors of human PAFAH1B3; recombinant PAFAH1B3, FP-rhodamine probe, fluorescence polarization; inhibition, % at 3.39 µM; hit rate 0.28% among 340,000;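 active = inhibition above the screen-wide average of all tested compounds plus 3 SD, cut at about 25% in these data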
Target sequence (Q15102 whole entry, looked up): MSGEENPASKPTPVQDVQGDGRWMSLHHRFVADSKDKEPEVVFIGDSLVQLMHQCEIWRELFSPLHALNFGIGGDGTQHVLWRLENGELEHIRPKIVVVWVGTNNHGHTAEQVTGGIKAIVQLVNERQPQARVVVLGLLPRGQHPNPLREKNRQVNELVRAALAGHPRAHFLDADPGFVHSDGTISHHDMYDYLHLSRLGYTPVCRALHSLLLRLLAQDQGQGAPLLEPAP
Each line names hits and unclear results; the compound was inactive in the other large screens. Only some compounds are listed: those with a hit (about 4.8% of all), similar ones and a draw of the others.

COc1ccccc1OCCC(=O)OCC(=O)Nc1ncc(Cl)cc1Cl	pPAFAH FP inh 26
COc1ccc(CCNc2ncnc3cc(OC)c(OC)cc23)cc1OC	none (no result: pPAFAH FP inh)
Cc1cnc(NC(=O)c2sc3ccccc3c2Cl)s1	GRIN3A LBD mod 19.5
COc1ccc(N2CCN(c3ncnc4scc(-c5ccccc5)c34)CC2)cc1	pPAFAH FP inh 32
N#C/C(=C/c1ccco1)C(N)=S	PAFAH2 inh 34, pPAFAH FP inh 33
CC(C)COc1ccc(CNC(=S)Nc2ccccc2)cc1Cl	GRIN3A LBD mod 15
Cc1ccc(C(=O)CSc2nnc(-c3ccco3)n2Cc2ccccc2)cc1	none
Nc1c(/C=C2/C=CC(=O)C(O)=C2)c(=O)nc2sc(CC(=O)N3CCOCC3)nn12	PAFAH1B2 FP inh 25.6 (no result: UCH37 DUB inh, pPAFAH FP inh)
Cn1c(SCC(=O)NN=Cc2ccccn2)nnc1-c1ccccc1	none (no result: GRIN3A LBD mod, PAFAH2 inh, pPAFAH FP inh, PAFAH1B2 FP inh, PAFAH1B3 inh)
Cc1nn(-c2ccc(Cl)cc2)c(Cl)c1/C=N/NC(=O)c1ccc(NS(=O)(=O)c2cccs2)cc1	GRIN3A LBD mod 13.8 (no result: UCH37 DUB inh)
CC(=NNC(=O)c1cccs1)c1ccc2ccccc2c1	none (no result: GRIN3A LBD mod, PAFAH2 inh, pPAFAH FP inh, PAFAH1B2 FP inh, PAFAH1B3 inh)
COc1ccc(S(=O)(=O)Nc2cccc3c2O[C@H](CN(C)S(=O)(=O)c2ccc(F)cc2)[C@H](C)CN([C@H](C)CO)C3=O)cc1	GRIN3A LBD mod 10
CC(=O)NC(=S)Nc1ccc(NC(=O)c2cccs2)cc1	none (no result: UCH37 DUB inh)
CSc1sc(C)cc1C=NO	none (no result: GRIN3A LBD mod, PAFAH2 inh, pPAFAH FP inh, PAFAH1B2 FP inh, PAFAH1B3 inh)
S=C1NCN(Cc2cccnc2)CN1	none (no result: PAFAH2 inh, PAFAH1B2 FP inh, PAFAH1B3 inh)
Oc1ccc(Cc2ccc(Cl)cc2)c(O)c1	PAFAH1B2 FP inh 71.6 (no result: UCH37 DUB inh)
Cc1cc(=O)[nH]c(SCC(=O)C23CC4CC(CC(C4)C2)C3)c1C#N	PAFAH2 inh 49, PAFAH1B2 FP inh 63
O=C(N/N=C/c1ccccc1Cl)c1[nH]c2ccc(Br)cc2c1-c1ccccc1	GRIN3A LBD mod 29 (no result: UCH37 DUB inh)
CN1CCN(Cn2cc(/C=C/C(=O)c3ccccc3)c3ccccc32)CC1	GRIN3A LBD mod 25.8 (no result: UCH37 DUB inh)
CC(=NNS(=O)(=O)c1ccc([N+](=O)[O-])cc1)c1ccc2c(c1)OCO2	none (no result: GRIN3A LBD mod, PAFAH2 inh, pPAFAH FP inh, PAFAH1B2 FP inh, PAFAH1B3 inh)
CCOc1cc(C=NN2CCOCC2)ccc1OCc1ccc(C(=O)OC)o1	none (no result: GRIN3A LBD mod, PAFAH2 inh, pPAFAH FP inh, PAFAH1B2 FP inh, PAFAH1B3 inh)
COc1cccc(NC(=O)COC(=O)CC2CC3CCC2C3)c1 (centres undefined)	PAFAH2 inh 78.1, pPAFAH FP inh 33.6
N#Cc1c(NC(=O)CN2CCOCC2)oc(-c2ccccc2)c1-c1ccccc1	none
O=[N+]([O-])c1cc(C(F)(F)F)cc([N+](=O)[O-])c1NCCNC(=S)Nc1cccc(F)c1	GRIN3A LBD mod 17.1
Cc1cc(Br)c(OCc2ccc(C(=O)NN=C3CC4CC=CC34)cc2)c(Br)c1 (centres undefined)	none (no result: GRIN3A LBD mod, PAFAH2 inh, pPAFAH FP inh, PAFAH1B2 FP inh, PAFAH1B3 inh)
CC(CCc1oc2ccccc2c1-c1ccc(C)o1)=NO	none (no result: GRIN3A LBD mod, PAFAH2 inh, pPAFAH FP inh, PAFAH1B2 FP inh, PAFAH1B3 inh)
O=C(CSc1nnc(-c2ccco2)o1)c1ccccc1	none
O=S(=O)(c1ccccc1)c1nc(Nc2cccc(O)c2)sc1Cl	GRIN3A LBD mod 11
CC1=NN(c2ccccc2)C(=O)/C1=C/c1ccc(Cl)cc1	none (no result: pPAFAH FP inh)
NC(=O)c1ccc(NC(=O)COC(=O)CCSc2ccccc2)cc1	none
N#Cc1c(NC(=O)CSc2ncccn2)oc(-c2ccccc2)c1-c1ccccc1	pPAFAH FP inh 32
COc1ccccc1/C=N/NC(=O)c1ccc(NC(=O)c2cccc([N+](=O)[O-])c2)cc1	none (no result: UCH37 DUB inh, GRIN3A LBD mod, PAFAH2 inh, PAFAH1B2 FP inh, PAFAH1B3 inh)
Cc1ccccc1N=Cc1cc2c(cc1O)OC(N)=C(C#N)C2c1ccccc1 (centres undefined)	pPAFAH FP inh 26
O=C(OC(C(=O)Nc1cccc(C(F)(F)F)c1)c1ccccc1)C1CCCCC1 (centres undefined)	GRIN3A LBD mod 14
CC(C)=CCc1c(O)cc(O)c2c1OC(c1ccc(O)cc1)CC2=O (centres undefined)	none
O=C(Nc1nnc(Cc2c[nH]c3ccccc23)s1)c1ccc(Cl)cc1Cl	GRIN3A LBD mod 26
O=C1NC(c2cc(Cl)cc([N+](=O)[O-])c2O)Nc2ccccc21 (centres undefined)	GRIN3A LBD mod 14
CCN(CC)CCNC(C(=O)Nc1cc(C(F)(F)F)ccc1Cl)c1ccccc1 (centres undefined)	none
CNc1nc2ccccc2n1N=Cc1cccc(OC)c1OC	none (no result: GRIN3A LBD mod, PAFAH2 inh, pPAFAH FP inh, PAFAH1B2 FP inh, PAFAH1B3 inh)
Cc1ccc(C)c(-c2cc(C(=O)Nc3sc(C)c(C)c3C(N)=O)c3ccccc3n2)c1	GRIN3A LBD mod 14.1

Assay outcomes (PubChem)
